Screens (PubChem BioAssay)
In the library only some 2% were active in any assay of this set; here they are far more common.
HIF act: HIF pathway transcriptional activation | U2OS HRE-luciferase reporter, luminescence; normalized: DMSO 0%, desferrioxamine 100% | activation, % at 7.5 µM (by protocol) | 0.32% of 300,000 active | AID 1910;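 active = mean activation of at least 10% of the iron chelator positive control signal, with at least half of replicates also reaching 10%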
LMP1 NFkB inh: reduces LMP1-driven NF-kappaB luciferase signal; 0.69% of 350,000 active; inhibition, % at 12.5 µM; AID 504558; LMP1-induced NF-kappaB luciferase reporter cells, luminescence; in the data active = inhibition above about 41%;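 also: 0% = neutral control wells and 100% = reference inhibitor control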
NR2E3 ag-1: activates human photoreceptor nuclear receptor NR2E3; Q9Y5X4; GST-NR2E3/biotin-RetCOR TR-FRET, 1536-well; inhibition of corepressor binding, % at 4.78 µM; 0.12% of 320,000 active; AID 2300;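 active = percent inhibition above the cutoff of mean plus 3 SD of all tested compounds, set per screening campaign, cut at about 20% in these data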;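 also: 0% = DMSO wells and 100% = biotin wells as full block of FRET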
Target sequence (Q9Y5X4 whole entry, looked up): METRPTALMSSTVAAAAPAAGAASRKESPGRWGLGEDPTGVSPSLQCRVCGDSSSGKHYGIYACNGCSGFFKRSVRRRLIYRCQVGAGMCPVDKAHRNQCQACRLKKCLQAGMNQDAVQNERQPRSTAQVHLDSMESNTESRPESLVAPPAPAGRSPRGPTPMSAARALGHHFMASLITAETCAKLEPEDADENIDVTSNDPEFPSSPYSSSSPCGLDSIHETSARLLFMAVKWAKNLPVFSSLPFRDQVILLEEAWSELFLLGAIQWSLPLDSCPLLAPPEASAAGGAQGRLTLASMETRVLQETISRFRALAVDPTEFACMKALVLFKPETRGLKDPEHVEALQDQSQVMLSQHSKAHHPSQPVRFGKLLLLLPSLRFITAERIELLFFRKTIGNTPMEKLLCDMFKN
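System: GST-tagged NR2E3 plus biotinylated RetCOR corepressor; Amount: 1.35 nM GST-tagged NR2E3 final; Dosing: single nominal compound dose of 4.8 µM; Schedule: 5 h incubation at 4 °C; Technique: TR-FRET with europium anti-GST and streptavidin-D2, 340 nm excitation; Controls: biotin wells as high control, 0.6% DMSO wells as low control.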
TROY signal inh: TROY signaling inhibition. Q293 LMP1-TROYcd NF-kB luciferase reporter, 4 h. 0.98% of 360,000 active. inhibition, % at 10 µM;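 active = compounds whose plate-normalised and pattern-corrected inhibition of the luciferase reporter signal at the single screening dose is 50% or more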
NR2E3 ag-2: human photoreceptor-specific nuclear receptor agonism; inhibition of corepressor binding, % at 3.98 µM; Q9Y5X4; CHO-S Gal4-NCOR/VP16-NR2E3 two-hybrid, luciferase; AID 602229; 0.35% of 360,000 active;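 active = inhibition above the mean of all tested compounds plus 3 SD, cut at about 70% in these data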;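 also: 0% = DMSO with NR2E3 transfected cells and 100% = cells lacking NR2E3 construct; higher means lower luciferase signal from less NR2E3 corepressor binding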
Numbers without * were called inactive; / = no result given; ! = not active in a repeat.

SMILES	HIF act	LMP1 NFkB inh	NR2E3 ag-1	TROY signal inh	NR2E3 ag-2
Nc1c(-c2ccc(Cl)cc2)cnc2c(-c3ccc(F)cc3)cnn12	5	-64	0	37	-150
CC(C)NC(=O)c1cc(C2CCCCN2C(=O)c2cc(C(C)(C)C)nn2C)on1 (configuration not stated)	/	/	/	2	23
COc1ccc(N(CC(=O)Nc2ccccc2F)S(=O)(=O)c2ccc(OC)c(OC)c2)cc1	0	8	-1	-12	16
Cc1cccc(CCNc2nc3ccc(C)cc3n3cnnc23)c1	2	-3	1	73*	-7
C=CCNC(=O)c1cc(-c2ccncc2)nc2c(C)cc(C)cc12	0	-5	-1	84*	-15
O=C(CCCOc1ccccc1)N1CCN(c2ccccc2)CC1	3	86*	2	-47	-123
CCOc1c(Br)cc(CNc2ccc(N3CCOCC3)cc2)cc1OC	0	8	-5	35	13
C[C@@H]1CC[C@]2(C(=O)O)CC[C@]3(C)C(=CCC4[C@]56CC[C@@](O)(OC5)C(C)(C)C6CC[C@]43C)C2[C@H]1C (some centres not stated)	/	5	-3	63*	94*
O=C(Nc1ccccc1)c1cn2ccccc2n1	-2	42*	-2	45	-90
Cc1ccc(C)n1Cc1ccc(C(=O)O)cc1	/	-3	34*	3	-38
CCOC(=O)N1CCC(NC(=O)c2cc(C(=O)NC3CCN(Cc4ccccc4)CC3)ccc2CO)CC1	0	6	3	-8	-32
CC(=NCc1ccco1)c1c(C)[nH]n(-c2nc3ccccc3s2)c1=O	-1	20	-2	84*	26
Cc1cc(C(=O)Nc2ccc(S(=O)(=O)Nc3onc(C)c3C)cc2)c(C)o1	0	-3	0	-15	1
O=C(CSc1ccc(-c2ccccn2)nn1)NCc1ccc(Cl)cc1	0	-10	1	-19	8
COc1ccc(C(=O)NNC(=O)CCc2ccccc2OC)cc1	0	-4	0	7	-35
O=C(NCCCN1CCOCC1)c1cnccn1	-1	-3	0	-18	-1
Nc1ccc(-c2nc3ccc(N)cc3o2)cc1	/	8	-1	-24	-114
O=C(c1ccccc1)N1CCN(c2ncnc3c2cnn3-c2ccccc2)CC1	1	-20	-3	-25	-21
Nn1c(SCC(=O)Nc2ccc(S(N)(=O)=O)cc2)nnc1-c1ccco1	0	6	3	57*	2
CN(Cc1ccc(F)cc1)C(=O)CN1CCN(S(=O)(=O)c2ccc3c(c2)OCCCO3)CC1	/	48*	/	3	33
COc1ccc(NC(=O)c2ccccn2)cc1	-1	52*	-4	57*	-126
CN(C)CCn1cnc2c(c1=N)C(c1ccccc1)c1ccc3ccccc3c1O2 (configuration not stated)	-11	-16	-4	-48	6
Cn1nc(C(F)(F)F)c(/C=N/OC(=O)c2ccccc2)c1Sc1ccc(Cl)cc1	0	1	1	14	-5
Nc1ccn([C@@H]2O[C@H](C(=O)N[C@H](COC=O)Cc3ccccc3)[C@@H](O)[C@H]2O)c(=O)n1	/	/	/	8	-10
O=C(Nc1cccc(-c2cn3ccccc3n2)c1)C1CC1	37*	-6	0	-64	-25
SMILES	HIF act	LMP1 NFkB inh	NR2E3 ag-1	TROY signal inh	NR2E3 ag-2
Cc1ccc(C)c(-c2cc(C(=O)Nc3sc(C)c(C)c3C(N)=O)c3ccccc3n2)c1	0	21	1	72*	-18
COc1ccc(CNC(=O)CN(Cc2ccc(F)cc2)C(=O)c2csnn2)cc1	3	3	2	5	6
O=C(Nc1nccs1)c1cc2c(s1)CCCCC2	-1	52*	4	78*	-35
Cc1cc(C)cc(NC(=O)c2cccc(NC(=O)c3ccco3)c2)c1	53*	6	0	-25	-13
COc1ccc(-c2csc3ncnc(Sc4nnnn4C)c23)cc1	/	87*	/	29	31
CC(C)c1cc(NC(=O)c2ccccc2)cc(C(C)C)c1O	0	59*	4	-4	-1
COc1cc(C2Nc3ccc4ccccc4c3C3=C2C(=O)CC(C)(C)C3)ccc1OCC(=O)O (configuration not stated)	0	8	0	-2	-15
COc1ccc2c(c1)[nH]c1c(N3CCSCC3)ncnc12	-1	2	1	63*	26
COc1ccc(C(=O)N2CC(=O)Nc3ccccc32)cc1S(=O)(=O)N1CCOCC1	0	-9	-3	-8	-13
Cc1cccc(OCC(=O)Oc2ccc(Cl)cc2)c1	-1	-5	1	-4	1
Oc1c(C(Nc2nccs2)c2ccc(C(F)(F)F)cc2)ccc2cccnc12 (configuration not stated)	58*	73*	/	1	-32
CCN(CC)CCN(C(=O)c1ccc2c(c1)CCCC2)c1nc2ccc(F)cc2s1	2	-12	-2	55*	-38
COc1ccc(OC)c(NC(=O)C2CCCN(S(C)(=O)=O)C2)c1 (configuration not stated)	-3	-1	-4	-5	9
O=C(Nc1nc2cc3c(cc2s1)OCCO3)c1ccco1	-3	68*	1	82*	-42
CCC(CC)c1nnc(NC(=O)c2cccc(S(=O)(=O)N3CCc4ccccc43)c2)s1	0	-7	3	39	-20
Cc1sc2ncnc(N3CCC(C(=O)Nc4ccc(OC(F)F)c(Cl)c4)CC3)c2c1C	/	8	/	51*	-7
CCCSc1nsc(NC(=O)CC)n1	2	-44	-2	-32	-138
CCn1c(CCNC(=O)c2ccc(OC)cc2)nnc1SCc1ccc(Cl)cc1Cl	-1	66*	3	63*	-8
CCCN(CC(=O)Nc1ccccc1C)C(=O)COc1c(C)cccc1C	/	7	5	-18	-3
CC(C)C[C@H](N)C(=O)N1CCC(C(=O)N[C@H](C(=O)NC(C)c2ccccc2)C(C)C)CC1 (some centres not stated)	0	4	1	3	-13
Cc1cccc(N2CCN(C(=O)C3CCC(=O)N(Cc4ccccc4F)C3)CC2)c1C (configuration not stated)	-1	5	5	1	7
Oc1c(Br)cc(Br)cc1/C=N/Nc1ccc(Cl)nn1	-1	45*	0	-3	-28
CC1Sc2ccc(S(=O)(=O)NCCc3ccc(Cl)cc3)cc2NC1=O (configuration not stated)	0	2	3	32	34
COc1cc(C2NC(=O)NC(C)=C2C(=O)OC2CCCCC2)cc(Cl)c1O (configuration not stated)	0	-16	0	-5	18
COc1ccccc1NS(=O)(=O)c1cc(C(=O)Nc2ccc(S(=O)(=O)Nc3onc(C)c3C)cc2)ccc1C	/	2	/	2	7
CCn1cc(CNC(=O)C2CCC(=O)N(CCc3cccc(F)c3)C2)cn1 (configuration not stated)	0	5	/	-29	-10
COc1ccc(NC(C)=O)cc1NC(C)C(=O)Nc1ccc(F)cc1 (configuration not stated)	0	-14	-1	-3	-24
CN(C)Cc1cc(C(C)(C)C)cc(N2CCOCC2)c1O	/	68*	/	-2	-7
C/C=C/C(=O)N[C@@H]1c2ccccc2CC[C@@H]1OCc1ccccc1	/	-1	/	3	-7
